Like-named read-outs stand apart in the source and are kept apart here.

For data set [1], the system named is MCF-7 breast cancer cells. Particulars: 0–100 μM; cited from earlier work.
The subject of data set [2] is MDA-MB-231 breast cancer cell line. Kind of data set: MTT cell viability assay, MDA-MB-231 breast cancer cells. Particulars: read-out: IC50 on MDA-MB-231. The data set is classed as cell-based, human. A digest of the protocol:
(§1)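 Cells grown in DMEM with 10% FBS, 100 units/ml penicillin/streptomycin and 2 mM L-glutamine at 37 °C, 5% CO₂. 5 × 10³ cells/well were seeded and attached overnight, then given test compound at 0–200 μM for 48 h. MTT was added for 4 h at 37 °C and absorbance read at 570 nm. Viability was taken relative to untreated control cells. Mean ± SD from at least three independent experiments.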

Data set [3] concerns T47D breast cancer cell line. Kind of data set: MTT cell viability assay, T47D breast cancer cells. The following applies: 48 h, read-out: IC50 on T47D. The class given is cell-based, human. In short, it runs like this:
as §1
(In general: Formazan colour is commonly taken as a measure of viable cells.)

Data set [4] concerns HaCaT human keratinocyte cell line. The experiment in a line: MTT cell viability assay, HaCaT control cells. The class given is cell-based. The following applies: 48 h, read-out: IC50 on HaCaT (human fibroblasts in text). A digest of the protocol: as §1
Data set [5] deals with MDA-MB-231 breast cancer cells. Particulars: 0–100 μM; cited from earlier work.

As a reminder, the IC50 is the concentration that inhibits the measured activity by half. For `O=Cc1ccc(O)c(O)c1` [Compound 11, 3,4-dihydroxybenzaldehyde], in data set [1], the “cytotoxic effect on MCF-7” value is reported as “did not show an anticancer effect”. The 50% inhibitory concentration (IC50) in data set [2] (Homo sapiens, MDA-MB-231, 48 h) is 67.2 ± 5.72 µM; in data set [3] (Homo sapiens, T47D), 67.7 ± 5.9 µM; in data set [4] (Homo sapiens, HaCaT) it was 115 ± 7.69 µM. Further, the “cytotoxic effect on MDA-MB-231” value in data set [5] is “did not show an anticancer effect”.
With `COc1cc([C@@H]2c3cc4c(cc3[C@@H](O[C@@H]3O[C@@H]5CO[C@@H](C)O[C@H]5[C@H](O)[C@H]3O)[C@H]3COC(=O)[C@H]23)OCO4)cc(OC)c1O` [etoposide, reference compound], the IC50 in data set [4] (Homo sapiens, HaCaT) stood at 4.86 ± 0.35 µM.
As for coelonin [Compound 10], the IC50 was 63.8 ± 10.3 µM in data set [2] (MTT, 48 h, 0–200 μM); 44.4 ± 2.7 µM in data set [3] (MTT, 0–200 μM); 114 ± 7.65 µM in data set [4] (MTT, 0–200 μM).

Values taken from publication PMC10883021 (ACS Omega, 2024).
